We go through 17 compounds from ChEMBL document CHEMBL1129567, “Structure-based design of novel, urea-containing FKBP12 inhibitors” (J Med Chem, 1996).

Peptidyl-prolyl cis-trans isomerase FKBP1A, sequence (P62942 whole entry): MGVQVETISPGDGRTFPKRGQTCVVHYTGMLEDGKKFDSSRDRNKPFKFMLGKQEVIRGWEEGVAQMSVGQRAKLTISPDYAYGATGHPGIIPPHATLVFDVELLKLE

The assay addresses Peptidyl-prolyl cis-trans isomerase FKBP1A (Homo sapiens, UniProt P62942). Kind of assay: Apparent inhibition constant of Wild-type human recombinant FK506 binding protein 12. To be noted: read-out: Ki app. An outline of the steps: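 Wild-type human recombinant FKBP12 (E. coli-expressed, purified), 90 nM, chymotrypsin-coupled continuous spectrophotometric cis-trans isomerase assay with 100 µM cis succinyl-Ala-Leu-Pro-Phe-p-nitroanilide (stock in trifluoroethanol/240 mM LiCl) at 10 or 15 °C. Buffer: 50 mM HEPES pH 8.0, 100 mM NaCl, 100 µM 2-mercaptoethanol, 1% DMSO, 6 mg/mL chymotrypsin. Read for 5 min. Fit to competitive tight-binding equation corrected for uncatalyzed isomerization.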
`CC1(CNC(=O)N2CCCC[C@H]2C(=O)OCCCCc2ccccc2)CCCCC1`: the Ki came out at 120 nM.
For `COc1cccc(CCCOC(=O)[C@@H]2CCCCN2C(=O)NCC(C)(C)C)c1`, the Ki came to 370 nM.
Turning to `CC1(CNC(=O)N2CCCC[C@H]2C(=O)OCc2ccccc2)CCCC1`, the Ki is 570 nM.
Turning to `CCCN1CC[C@@H]2CCC[C@@H](C(=O)OCc3ccccc3)N2C1=O`, the Ki came to 24000 nM.
As to `COC(=O)[C@@H]1CCC[C@H]2CCN(Cc3ccccc3)C(=O)N21`, the Ki is 67000 nM.
Regarding `O=C(OCc1ccccc1)[C@@H]1CCC[C@H]2CCN(Cc3ccccc3)C(=O)N21`, the Ki came to 14000 nM.
Under `O=C(OCc1ccccc1)[C@@H]1CCCCN1C(=O)NCc1ccccc1` stands 6500 nM.
`CC1(CNC(=O)N2CCCC[C@H]2C(=O)OCc2ccccc2)CCCCC1`: the Ki amounted to 550 nM.
Turning to `C=C(C)CNC(=O)N1CCCC[C@H]1C(=O)OCc1ccccc1`, the Ki came out at 7200 nM.
For `CCCN1CC[C@@H]2CCC[C@@H](C(=O)OC)N2C1=O`, the Ki was found to be 83000 nM.
Consider `COc1cc(CCCOC(=O)[C@@H]2CCCCN2C(=O)NCC(C)(C)C)cc(OC)c1OC`, for which the Ki was 390 nM.
On to `CC(C)(C)CNC(=O)N1CCCC[C@H]1C(=O)OCc1cccc(Oc2ccccc2)c1`, for which the Ki amounted to 220 nM.
Turning to `CC(C)(C)CNC(=O)N1CCCC[C@H]1C(=O)OCc1ccccc1`, the Ki turned out to be 790 nM.
Turning to `CC(C)(C)CNC(=O)N1CCCC[C@H]1C(=O)OCCCCc1ccccc1`, the Ki is 150 nM.
In the case of `CC(C)(CO)CNC(=O)N1CCCC[C@H]1C(=O)OCc1ccccc1` it was 8400 nM; in that of `CC(C)(C)CNC(=O)N1CCCC[C@H]1C(=O)O[C@H](CCc1ccccc1)c1ccccc1`, 350 nM.
On to `CC1(CNC(=O)N2CCCC[C@H]2C(=O)OCc2cccc(Oc3ccccc3)c2)CCCCC1`, for which the Ki amounted to 200 nM.
